# Bioassay records (PubChem)
# SENP6 inh: SENP6 protease inhibition | Q9GZR1 | Recombinant SENP6 catalytic domain, aminoluciferin luminescence | inhibition, % at 10 µM | actives 1.8% (n = 330,000) | AID 2599;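 active = inhibition above about 50% at the single tested dose, limit read from the data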
# Target sequence (Q9GZR1 628-1112 limits assumed): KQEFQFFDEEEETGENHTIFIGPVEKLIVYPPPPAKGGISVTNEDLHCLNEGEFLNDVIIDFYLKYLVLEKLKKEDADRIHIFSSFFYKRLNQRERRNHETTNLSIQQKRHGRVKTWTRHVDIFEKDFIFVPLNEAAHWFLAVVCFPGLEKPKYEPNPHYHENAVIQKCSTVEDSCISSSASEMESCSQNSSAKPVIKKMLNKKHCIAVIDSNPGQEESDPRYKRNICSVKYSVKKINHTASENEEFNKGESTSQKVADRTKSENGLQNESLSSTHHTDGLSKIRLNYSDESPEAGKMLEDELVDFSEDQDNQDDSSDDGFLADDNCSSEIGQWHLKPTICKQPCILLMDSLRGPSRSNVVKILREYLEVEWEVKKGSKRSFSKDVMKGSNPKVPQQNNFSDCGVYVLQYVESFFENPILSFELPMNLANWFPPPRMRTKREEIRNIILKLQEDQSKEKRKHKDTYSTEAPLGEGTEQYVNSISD
# SENP8 block-1: inhibitors of human SENP8 protease | Q96LD8 | purified SENP8, Z-RLRGG-aminoluciferin cleavage, luminescence | inhibition, % at 10 µM | actives 1.2% (n = 330,000) | AID 2540; in the data active = inhibition above about 50%
# SENP1 inh: inhibitors of human SENP1 SUMO protease catalytic domain; inhibition, % at 10 µM; actives 0.21% (n = 360,000); Q9P0U3; recombinant SENP1 catalytic domain, CyPet-SUMO1-YPet FRET cleavage;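 active = inhibition at least 30% at 10 µM, raw YFP signal under a set limit, fluorescence ratio 0.5 to 1.5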
#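 Controls: no-enzyme wells low, DMSO-plus-enzyme wells high control. Test system: human recombinant His6-tagged SENP1 catalytic domain enzyme. Reagent: SFCypet-SUMO1-SFYpet FRET protein substrate, 25 nM final. Doses: one dose per compound, 10 µM, 0.5% DMSO. Detection: FRET, CFP and YFP emission. Timing: 50 min reaction at room temperature.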
# SENP7 inh: blocks the human protease SENP7; recombinant SENP7, Z-RLRGG-aminoluciferin luminescence, 40 min; AID 434973; Q9BQF6; inhibition, % at 5 µM; actives 1.5% (n = 330,000);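 active = inhibition above about 50% at the single test dose, limit read from the data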
# Platelet DG rel: platelet dense granule release activity; inhibition, %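 (compounds screened at 7.5 µM in platelet-rich plasma)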; actives 0.22% (n = 300,000); human platelet-rich plasma, SFLLRN dense granule ATP release, luminescence;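 active = mean replicate score, as percent of positive control, at or above 50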
# SENP8 block-2: blocks human SENP8 cleavage of Nedd8 substrate; Q96LD8; recombinant SENP8, Nedd8 substrate fluorescence; inhibition, % at 20 µM; actives 0.64% (n = 360,000); AID 602440; in the data active = inhibition mostly above about 40%, no sharp cut-off; inactive = mostly below about 27%
# SENP8 inh conf: SENP8 (human) inhibition, single concentration confirmation; shares compounds with SENP8 block-2; purified SENP8, Nedd8-AMC/pro-Nedd8 cleavage fluorescence, 30 min; inhibition, % at 25 µM; actives 15% (n = 1,400); AID 624319; in the data active = inhibition mostly above about 39%, no sharp cut-off; inactive = mostly below about 34%
# Hits are given with their value; - = inactive; . = not tested or not shown. Hits are enriched below; roughly 2.6% of the tested compounds scored in any of these assays.
SMILES,SENP6 inh,SENP8 block-1,SENP1 inh,SENP7 inh,Platelet DG rel,SENP8 block-2,SENP8 inh conf
CCN(CC)S(=O)(=O)c1ccc(NCC2COc3ccccc3O2)c([N+](=O)[O-])c1 (centres undefined),-,-,-,-,-,47,-
O=C1CN(c2ccc(Cl)cc2)C(=O)CN1NC(=S)Nc1ccc(Cl)cc1,-,-,-,-,-,42.7,-
O=[N+]([O-])c1cccc(C(=Nc2cccc(Cl)c2)NO)c1,-,-,-,-,-,41,-
CC(C)=CCC/C(C)=C/COc1c2occc2cc2ccc(=O)oc12,-,-,-,-,.,57,-
CCN(CC)c1ccc(N=Cc2ccc([N+](=O)[O-])o2)cc1,-,-,-,-,-,-,.
O=C(CCc1nnc2n(CCc3ccccc3)c(=O)c3ccccc3n12)NCCCN1CCCCC1,-,-,-,-,-,-,.
CC1=C/C(=C\C=C(C#N)C#N)N(C)c2ccccc21,-,-,72,-,-,50,-
Cn1nc(C(C)(C)C)cc1C(=O)N1CCCCC1c1cc(C(=O)Nc2ccccc2)no1 (centres undefined),.,.,-,.,.,-,.
Cc1ccc(NC(=S)NCc2ccc(Cl)cc2)c(OC(F)F)c1,-,-,-,-,-,-,.
CCOc1ccc(NC(=S)Nc2ccc3nsnc3c2)cc1,-,-,-,-,-,43,-
CC1CCC(=NNc2ccc(C(F)(F)F)cc2[N+](=O)[O-])CC1 (centres undefined),-,-,-,-,-,43,-
Nc1ccc(C(=O)Nc2ccc(Nc3ccncc3)cc2)c([N+](=O)[O-])c1,.,.,-,.,.,-,.
O=[N+]([O-])c1c(Nc2ccc(O)cc2)cc(N2CCOCC2)c2nonc12,-,-,-,-,-,49.3,-
Cc1[nH]n(-c2ccc([N+](=O)[O-])cc2)c(=O)c1C=NCC1CCCO1 (centres undefined),-,-,-,-,-,-,.
O=C1c2cc(F)ccc2-n2c1nc1ccccc1c2=O,-,-,-,-,-,41.8,60.5
Brc1ccc(-c2noc(C3CCCCC3)n2)cc1,-,-,-,-,-,-,.
CC1=CC2(O)OCCN(CCO)C2=CC1=O (centres undefined),-,-,-,-,-,44,-
O=C(CCS(=O)(=O)Cc1ccccc1F)N1CCc2ccccc2C1,-,-,-,-,-,67,75
Cc1ccc(Nc2cc(C)c(O)c(C)c2)cc1,-,-,-,-,-,48,67
Nc1ccc(-c2nc3ccc(N)cc3[nH]2)cc1,-,-,-,-,-,-,.
COc1ccc(NCc2nnc(SCC(=O)Nc3ccccc3)n2C)cc1,-,-,-,-,-,43.0,-
c1ccc(-c2cn3nc(-c4ccccc4)c(-c4ccccc4)nc3n2)cc1,-,-,-,-,-,-,.
Clc1cccc(Cc2c(C3CCCCC3)nc3ccc(Br)cn23)c1,.,.,-,.,.,-,.
Cc1ccc(S(=O)(=O)N2C[C@H]3C(=O)C[C@@H](c4ccccc4)N(S(=O)(=O)c4ccc(C)cc4)[C@H]3C[C@H]2c2ccc(Cl)cc2)cc1,.,.,-,.,.,-,.
CC(=O)Nc1ccc(S(=O)(=O)N2CCN(C(=O)CCC3CCCC3)CC2)cc1,-,-,-,-,-,45.5,-
SMILES,SENP6 inh,SENP8 block-1,SENP1 inh,SENP7 inh,Platelet DG rel,SENP8 block-2,SENP8 inh conf
CC(=O)Nc1ccc(S(=O)(=O)N(C)CC(=O)Nc2nc3ccccc3[nH]2)cc1,-,-,-,-,.,-,.
CCN(CC)c1ncnc2c1ncn2[C@H]1CN(Cc2ccncc2)C[C@@H](CO)O1,.,.,-,.,.,-,.
Cc1cc(=S)[nH]c2c(C)cccc12,-,-,-,-,-,40,-
COC(=O)c1[nH]cnc1C(=O)c1ccccc1,-,-,-,-,-,54,-
Cc1[nH]n(-c2ccc([N+](=O)[O-])cc2)c(=O)c1C=NCCc1c(C)[nH]c2ccccc12,-,-,-,-,-,42.3,-
O=C(Nc1ccc2c(c1)OCCO2)c1cccnc1,-,-,-,-,-,-,.
c1ccc(CN(Cc2cccs2)C(c2cccs2)c2nnnn2C2CCCC2)cc1 (centres undefined),-,-,-,-,-,43,-
COc1ccc(NCc2nnc(SCC(=O)N3CCCc4ccccc43)n2C)cc1,-,-,-,-,-,60.1,-
COc1ccc(-c2nc(-c3ccccc3OC)no2)cc1OC,-,-,-,-,-,40,-
COc1ccc(C(=O)C(/C=N/O)=N/Nc2ccc(F)cc2)cc1,-,-,-,-,-,-,.
CCOCCCNC(=O)C1CCCN(S(=O)(=O)CC)C1 (centres undefined),-,-,-,-,-,45.5,-
COc1ccc(OCC(=O)OCC(=O)NC2CCCCC2C)cc1 (centres undefined),-,-,-,-,.,46,-
Cc1ccc(-c2cn3cccc(C)c3n2)cc1,.,.,-,.,-,-,.
CC(c1c(O)c2ccccc2[nH]c1=O)C1(C)CCC(O)C(C)(C)O1 (centres undefined),-,-,-,-,-,44,-
CC(=O)c1ccc[n+](CC(=O)NC(C)c2ccccc2)c1 (centres undefined),-,-,-,-,-,-,.
O=C(CCN1C(=O)c2ccccc2S1(=O)=O)Nc1ccc(F)c(F)c1F,-,-,-,-,-,-,.
CCCN(CCC)CCCNc1ccc(C(=O)Nc2cccc(OC)c2)cc1[N+](=O)[O-],-,-,-,-,-,35.3,-
Nc1ccccc1O,-,-,-,-,.,58.3,-
COc1ccc(N(CC(=O)N2CCN(c3ccccc3F)CC2)S(=O)(=O)c2ccc(C)cc2)cc1,-,-,-,-,-,-,.
CCN(CC)c1ccc(N=Cc2ccccc2[N+](=O)[O-])cc1,-,-,-,-,-,66.4,-
Cc1ccc(N2C(=O)c3ccc(N)cc3C2=O)cc1,-,-,-,-,-,-,.
CCCCN1C(=O)C2(NNc3ccccc3O2)c2ccccc21 (centres undefined),-,-,-,-,-,-,.
O=[N+]([O-])c1c(Nc2ccccc2O)cc(Cl)c2nonc12,-,-,-,-,-,42,-
Cc1cc(C=C2C(=O)c3ccccc3C2=O)c(C)n1-c1ccc(C(=O)O)cc1,-,-,-,-,-,-,.
CC(=O)OCCN1C(=O)c2ccc(-c3nc4ccccc4c(=O)o3)cc2C1=O,-,-,-,-,-,-,.
OCCC1CN(Cc2cc(F)ccc2-n2cccn2)CCN1Cc1ccc(F)cc1 (centres undefined),-,-,-,-,-,-,.
